Screening data from PubChem BioAssay.
The full list was thinned out, with hits kept by preference.
A1 apoptosis 2 = blocks A1, raising caspase activity. 24,000 tested, under 10 active. caspase activation, % (concentration not given with the values). MEF A1-2A-BIM cells, caspase-Glo luminescence, 3 h; percent of clofoctol response, DMSO zero. AID 2465; in the data active = caspase activation above about 5.9%
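system = A1-2A-BIM-expressing MEF cells | quantity = 2500 MEF cells/well | dosing = 50 nL compound per well, pinned | schedule = overnight cell settling, then 3 h compound exposure, 37 °C | signal = luminescence from DEVD-luciferin Caspase-Glo reagent, 1:1 in 50 mM HEPES, 1 h RT | read-out = Caspase-3/7 activation, seen as rise in luminescence signal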
INS-1E rescue = INS-1E beta cell protection from cytokine death; INS-1E cytokine-induced death, ATP luminescence, 48 h; normalised: neutral wells 0, positive control 100; protection from cytokine-induced ATP loss, % at 10 µM; 0.1% of 20,000 active;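 active = mean replicate protection from cytokine-induced ATP loss at least 50% and at least 75% of replicates each reaching 50%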
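assay system = INS-1E rat insulinoma cells | amount = 8000 cells per well | medium = phenol-red-free RPMI with 5% fetal bovine serum | doses = one compound concentration, pin transfer | timing = 48 h cytokine plus compound treatment, 10 min reagent incubation | also added = IL-1β, TNF-α and IFN-γ cytokine mix | signal = CellTiter-Glo luminescence measuring cellular ATP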
T cruzi intra = inhibitors of intracellular Trypanosoma cruzi; intracellular Trypanosoma cruzi in host cells, plate reader; activity score (inhibition), % at 5.01 µM; 4.9% of 22,000 active; AID 651903; in the data active = activity score above about 55%;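 also: parasites and compound incubated about four days before reading; 0% = median of neutral control wells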
Starred values were filed as active, the others as inactive; / = not tested or not shown.

SMILES	A1 apoptosis 2	INS-1E rescue	T cruzi intra
C[C@H]1CN([C@@H](C)CO)C(=O)c2cccc(NC(=O)CCCCCC(=O)Nc3ccccc3N)c2O[C@H]1CN(C)C(=O)Nc1ccc(F)cc1	/	-2.4	17.5
C[C@H]1CN([C@@H](C)CO)C(=O)Cc2cc(NC(=O)Nc3cccc4ccccc34)ccc2O[C@H]1CN(C)Cc1ccc(C(=O)Nc2ccccc2N)cc1	0.2	-9.3	74.2*
C[C@H](CO)N1C[C@H](C)[C@H](CN(C)Cc2ccc(Cl)c(Cl)c2)Oc2c(NC(=O)c3cnccn3)cccc2C1=O	/	-23.1	43.3
Cc1ccc(S(=O)(=O)Nc2ccc3c(c2)C(=O)N([C@H](C)CO)C[C@@H](C)[C@@H](CN(C)Cc2ccc(Cl)c(Cl)c2)OCCCC[C@H](C)O3)cc1	0.4	/	/
C[C@@H]1CN([C@@H](C)CO)C(=O)Cc2cc(NC(=O)CCCCCC(=O)Nc3ccccc3N)ccc2O[C@@H]1CN(C)C(=O)Nc1ccc(F)cc1	0.3	/	/
COc1ccc(S(=O)(=O)Nc2ccc3c(c2)C(=O)N([C@H](C)CO)C[C@H](C)[C@H](CN(C)Cc2ccc(Cl)c(Cl)c2)OCCCC[C@@H](C)O3)cc1	/	-7.7	57.5*
C[C@@H]1CN([C@@H](C)CO)C(=O)c2cccc(NC(=O)Nc3ccc4c(c3)OCO4)c2O[C@H]1CN(C)Cc1ccc(C(=O)Nc2ccccc2N)cc1	1.3	-1.1	67.5*
C[C@@H]1CN([C@@H](C)CO)C(=O)Cc2cc(NC(=O)Nc3ccc4c(c3)OCO4)ccc2O[C@@H]1CN(C)Cc1ccc(C(F)(F)F)cc1	/	-7.9	67.7*
C[C@H](CO)N1C[C@H](C)[C@@H](CN(C)Cc2ccc(Cl)c(Cl)c2)Oc2c(NC(=O)c3ccncc3)cccc2C1=O	0.9	-14.2	78.2*
C[C@@H]1CCCCO[C@@H](CN(C)Cc2ccc(Cl)c(Cl)c2)[C@@H](C)CN([C@H](C)CO)C(=O)c2cc(NS(=O)(=O)c3ccccc3)ccc2O1	/	-69.0	65.6*
C[C@H](CO)N1C[C@H](C)[C@H](CN(C)Cc2ccncc2)Oc2ncc(-c3ccc(F)cc3)cc2C1=O	0.3	/	7.0
C[C@@H]1CN([C@H](C)CO)C(=O)c2cccc(NS(=O)(=O)c3ccc(F)cc3)c2O[C@@H]1CN(C)S(=O)(=O)c1ccc(F)cc1	-0.5	1.9	16.3
COc1ccc(S(=O)(=O)N(C)C[C@@H]2Oc3ccc(NS(=O)(=O)c4ccccc4)cc3CC(=O)N([C@H](C)CO)C[C@H]2C)cc1	1.0	10.5	-14.6
COc1ccc(CN(C)C[C@@H]2Oc3c(NC(=O)c4nc5ccccc5s4)cccc3C(=O)N([C@@H](C)CO)C[C@H]2C)cc1	-0.7	-15.2	46.9
C[C@@H]1CCCCO[C@H](CN(C)C(=O)Nc2ccc(C(F)(F)F)cc2)[C@@H](C)CN([C@H](C)CO)C(=O)c2cc(NS(=O)(=O)c3ccc(Cl)cc3)ccc2O1	0.1	-46.7	65.5*
C[C@@H]1CN([C@@H](C)CO)C(=O)Cc2cc(NC(=O)Nc3cccc4ccccc34)ccc2O[C@@H]1CN(C)C(=O)Nc1ccc(C(F)(F)F)cc1	0.8	-30.3	46.0
C[C@H](CO)N1C[C@H](C)[C@H](CN(C)C(=O)NC2CCCCC2)Oc2ccc(NC(=O)CCC(F)(F)F)cc2CC1=O	/	17.1	-27.2
C[C@@H]1CN([C@H](C)CO)C(=O)CCCn2nncc2CO[C@@H]1CN(C)S(=O)(=O)c1ccc(Oc2ccccc2)cc1	1.2	-1.8	25.5
Cc1noc(C)c1NC(=O)Nc1ccc2c(c1)C(=O)N([C@@H](C)CO)C[C@H](C)[C@@H](CN(C)S(=O)(=O)c1cccs1)O2	/	5.0	-13.8
C[C@H](CO)N1C[C@H](C)[C@H](CN(C)S(=O)(=O)c2cccc(F)c2)Oc2ncc(C#Cc3ccccc3)cc2C1=O	-0.5	/	51.5
COc1ccc(S(=O)(=O)N(C)C[C@@H]2OCCCC[C@@H](C)Oc3ccc(NS(=O)(=O)c4c(C)noc4C)cc3C(=O)N([C@H](C)CO)C[C@@H]2C)cc1	-1.2	6.3	20.9
C[C@H]1CN([C@@H](C)CO)C(=O)Cc2cc(NS(=O)(=O)c3ccc(Cl)cc3)ccc2O[C@@H]1CN(C)Cc1ccc(C(=O)Nc2ccccc2N)cc1	0.6	/	/
C[C@@H]1CCCCO[C@H](CN(C)S(C)(=O)=O)[C@H](C)CN([C@@H](C)CO)C(=O)c2cc(NS(=O)(=O)c3ccccc3)ccc2O1	-0.3	/	/
C[C@H]1CN([C@@H](C)CO)C(=O)Cc2cc(NC(=O)Nc3cccc4ccccc34)ccc2O[C@@H]1CN(C)Cc1ccc(C(F)(F)F)cc1	-0.3	-52.0	69.2*
C[C@H]1CN([C@@H](C)CO)C(=O)c2cccc(NC(=O)Nc3ccc(C(F)(F)F)cc3)c2O[C@@H]1CN(C)Cc1ccc(Oc2ccccc2)cc1	0.8	-33.9	30.4
